Test results as given in BindingDB's records for doi:10.1021/jm970671g (Signal Pharmaceuticals, 1998).

Target: T1, Nuclear factor NF-kappa-B p105 subunit (Homo sapiens, UniProt P19838)
T1 sequence (P19838 whole entry): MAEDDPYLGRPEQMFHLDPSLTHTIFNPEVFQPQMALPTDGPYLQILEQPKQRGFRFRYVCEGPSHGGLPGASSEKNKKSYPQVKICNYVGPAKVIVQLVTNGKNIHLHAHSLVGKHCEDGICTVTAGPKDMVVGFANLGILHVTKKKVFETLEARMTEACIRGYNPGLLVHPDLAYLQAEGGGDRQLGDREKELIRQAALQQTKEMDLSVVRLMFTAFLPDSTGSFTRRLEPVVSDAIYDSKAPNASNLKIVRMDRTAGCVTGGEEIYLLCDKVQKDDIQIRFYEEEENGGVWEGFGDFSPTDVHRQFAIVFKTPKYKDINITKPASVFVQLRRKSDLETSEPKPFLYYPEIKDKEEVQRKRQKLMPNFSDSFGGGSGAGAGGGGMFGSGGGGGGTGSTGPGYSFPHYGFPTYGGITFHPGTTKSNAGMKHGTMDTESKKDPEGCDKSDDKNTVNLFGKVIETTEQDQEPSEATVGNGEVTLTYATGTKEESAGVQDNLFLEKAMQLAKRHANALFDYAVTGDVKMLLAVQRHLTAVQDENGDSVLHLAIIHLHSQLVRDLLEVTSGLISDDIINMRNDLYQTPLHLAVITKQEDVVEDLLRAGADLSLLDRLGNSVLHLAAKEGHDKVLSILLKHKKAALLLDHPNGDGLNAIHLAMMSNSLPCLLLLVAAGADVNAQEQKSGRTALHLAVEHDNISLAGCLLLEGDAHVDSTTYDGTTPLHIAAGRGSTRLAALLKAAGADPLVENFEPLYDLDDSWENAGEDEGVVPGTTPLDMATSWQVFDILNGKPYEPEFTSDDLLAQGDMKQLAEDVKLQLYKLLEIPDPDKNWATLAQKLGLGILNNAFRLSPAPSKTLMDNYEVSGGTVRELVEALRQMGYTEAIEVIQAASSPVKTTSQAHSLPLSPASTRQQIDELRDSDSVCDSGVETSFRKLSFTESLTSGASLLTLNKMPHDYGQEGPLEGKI
Test: In vitro inhibitory activity against human Jurkat T-Cells stably transfected with an Nuclear factor kappa B transcription factor
How it was run: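 Jurkat T-cells stably carrying NF-κB site (MHC promoter) on minimal SV-40 promoter driving luciferase, plated 1 × 10^6 cells/mL in 10% Serum-Plus 18 h prior. Compound in 0.2% DMSO/H2O added 0.5 h at 37 °C; induced with PMA 50 ng/mL and PHA 1 μg/mL, 5 h at 37 °C. Lysate luminescence read; IC50 = concentration halving luciferase versus control.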

Row | SMILES | IC50
1 | Nc1ncc(C(=O)Nc2cc(Cl)cc(Cl)c2)c(C(F)(F)F)n1 [2-Amino-4-trifluoromethyl-pyrimidine-5-carboxylic acid (3,5-dichloro-phenyl)-amide] | > 10000 nM
2 | O=C(Nc1cc(Cl)cc(Cl)c1)c1cnc(NCc2ccccc2)nc1C(F)(F)F [2-Benzylamino-4-trifluoromethyl-pyrimidine-5-carboxylic acid (3,5-dichloro-phenyl)-amide] | > 10000 nM
3 | CCCCNc1ncc(C(=O)Nc2cc(Cl)cc(Cl)c2)c(C(F)(F)F)n1 [2-Butylamino-4-trifluoromethyl-pyrimidine-5-carboxylic acid (3,5-dichloro-phenyl)-amide] | > 10000 nM
4 | O=C(Nc1cc(Cl)nc(Cl)n1)c1cnc(Cl)nc1C(F)(F)F [2-Chloro-4-trifluoromethyl-pyrimidine-5-carboxylic acid (2,6-dichloro-pyrimidin-4-yl)-amide] | 800 nM
5 | Cc1cccc(C)c1NC(=O)c1cnc(Cl)nc1C(F)(F)F [2-Chloro-4-trifluoromethyl-pyrimidine-5-carboxylic acid (2,6-dimethyl-phenyl)-amide] | > 10000 nM
6 | O=C(Nc1cc(Cl)c(Cl)c(Cl)c1)c1cnc(Cl)nc1C(F)(F)F [2-Chloro-4-trifluoromethyl-pyrimidine-5-carboxylic acid (3,4,5-trichloro-phenyl)-amide] | 900 nM
7 | O=C(Nc1cc(C(F)(F)F)cc(C(F)(F)F)c1)c1cnc(Cl)nc1C(F)(F)F [2-Chloro-4-trifluoromethyl-pyrimidine-5-carboxylic acid (3,5-bis-trifluoromethyl-phenyl)-amide] | 50 nM
8 | O=C(Nc1cc(Cl)cc(Cl)c1)c1cnc(Cl)nc1C(F)(F)F [2-Chloro-4-trifluoromethyl-pyrimidine-5-carboxylic acid (3,5-dichloro-phenyl)-amide] | 500 nM
9 | CN(C(=O)c1cnc(Cl)nc1C(F)(F)F)c1cc(Cl)cc(Cl)c1 [2-Chloro-4-trifluoromethyl-pyrimidine-5-carboxylic acid (3,5-dichloro-phenyl)-methyl-amide] | 2300 nM
10 | COc1cc(NC(=O)c2cnc(Cl)nc2C(F)(F)F)cc(OC)c1 [2-Chloro-4-trifluoromethyl-pyrimidine-5-carboxylic acid (3,5-dimethoxy-phenyl)-amide] | 1200 nM
11 | CCCCNC(=O)c1cc(NC(=O)c2cnc(Cl)nc2C(F)(F)F)cc(C(F)(F)F)c1 [2-Chloro-4-trifluoromethyl-pyrimidine-5-carboxylic acid (3-butylcarbamoyl-5-trifluoromethyl-phenyl)-amide] | > 10000 nM
12 | NC(=O)c1cc(NC(=O)c2cnc(Cl)nc2C(F)(F)F)cc(C(F)(F)F)c1 [2-Chloro-4-trifluoromethyl-pyrimidine-5-carboxylic acid (3-carbamoyl-5-trifluoromethyl-phenyl)-amide] | 5000 nM
13 | Cc1cc(NC(=O)c2cnc(Cl)nc2C(F)(F)F)on1 [2-Chloro-4-trifluoromethyl-pyrimidine-5-carboxylic acid (3-methyl-isoxazol-5-yl)-amide] | 4000 nM
14 | O=C(Nc1ccc(C(F)(F)F)cc1)c1cnc(Cl)nc1C(F)(F)F [2-Chloro-4-trifluoromethyl-pyrimidine-5-carboxylic acid (4-trifluoromethyl-phenyl)-amide] | 380 nM
15 | Cc1ccc(NC(=O)c2cnc(Cl)nc2C(F)(F)F)s1 [2-Chloro-4-trifluoromethyl-pyrimidine-5-carboxylic acid (5-methyl-thiophen-2-yl)-amide] | 2300 nM
16 | O=C(c1cnc(Cl)nc1C(F)(F)F)N(Cc1ccccc1)c1cc(Cl)cc(Cl)c1 [2-Chloro-4-trifluoromethyl-pyrimidine-5-carboxylic acid benzyl-(3,5-dichloro-phenyl)-amide] | 2700 nM

Row | SMILES | IC50
17 | CCCCNC(=O)c1cnc(Cl)nc1C(F)(F)F [2-Chloro-4-trifluoromethyl-pyrimidine-5-carboxylic acid butylamide] | > 10000 nM
18 | O=C(Nc1ccccc1)c1cnc(Cl)nc1C(F)(F)F [2-Chloro-4-trifluoromethyl-pyrimidine-5-carboxylic acid phenylamide] | > 10000 nM
19 | O=C(Nc1cc(Cl)cc(Cl)c1)c1cnc(NC2CCCCC2)nc1C(F)(F)F [2-Cyclohexylamino-4-trifluoromethyl-pyrimidine-5-carboxylic acid (3,5-dichloro-phenyl)-amide] | > 10000 nM
20 | CN(C)c1ncc(C(=O)Nc2cc(Cl)cc(Cl)c2)c(C(F)(F)F)n1 [2-Dimethylamino-4-trifluoromethyl-pyrimidine-5-carboxylic acid (3,5-dichloro-phenyl)-amide] | > 10000 nM
21 | O=C(Nc1cc(Cl)cc(Cl)c1)c1cnc(=O)[nH]c1C(F)(F)F [2-Hydroxy-4-trifluoromethyl-pyrimidine-5-carboxylic acid (3,5-dichloro-phenyl)-amide] | > 10000 nM
22 | COc1ncc(C(=O)Nc2cc(Cl)cc(Cl)c2)c(C(F)(F)F)n1 [2-Methoxy-4-trifluoromethyl-pyrimidine-5-carboxylic acid (3,5-dichloro-phenyl)-amide] | > 10000 nM
23 | O=C(Nc1cc(Cl)cc(Cl)c1)c1cnc(Nc2ccccc2)nc1C(F)(F)F [2-Phenylamino-4-trifluoromethyl-pyrimidine-5-carboxylic acid (3,5-dichloro-phenyl)-amide] | > 10000 nM
24 | O=C(Nc1cc(Cl)cc(Cl)c1)c1cnc(N2CCCCC2)nc1C(F)(F)F [2-Piperidin-1-yl-4-trifluoromethyl-pyrimidine-5-carboxylic acid (3,5-dichloro-phenyl)-amide] | 5000 nM
25 | CCCCOC(=O)c1cc(NC(=O)c2cnc(Cl)nc2C(F)(F)F)cc(C(F)(F)F)c1 [3-[(2-Chloro-4-trifluoromethyl-pyrimidine-5-carbonyl)-amino]-5-trifluoromethyl-benzoic acid butyl ester] | 170 nM
26 | O=C(OC1CCCCC1)c1cc(NC(=O)c2cnc(Cl)nc2C(F)(F)F)cc(C(F)(F)F)c1 [3-[(2-Chloro-4-trifluoromethyl-pyrimidine-5-carbonyl)-amino]-5-trifluoromethyl-benzoic acid cyclohexyl ester] | 1800 nM
27 | CCOP(=O)(COC(=O)c1cc(NC(=O)c2cnc(Cl)nc2C(F)(F)F)cc(C(F)(F)F)c1)OCC [3-[(2-Chloro-4-trifluoromethyl-pyrimidine-5-carbonyl)-amino]-5-trifluoromethyl-benzoic acid diethoxy-phosphorylmethyl ester] | 4600 nM
28 | CCOC(=O)c1cc(NC(=O)c2cnc(Cl)nc2C(F)(F)F)cc(C(F)(F)F)c1 [3-[(2-Chloro-4-trifluoromethyl-pyrimidine-5-carbonyl)-amino]-5-trifluoromethyl-benzoic acid ethyl ester] | 280 nM
29 | CCCCCCOC(=O)c1cc(NC(=O)c2cnc(Cl)nc2C(F)(F)F)cc(C(F)(F)F)c1 [3-[(2-Chloro-4-trifluoromethyl-pyrimidine-5-carbonyl)-amino]-5-trifluoromethyl-benzoic acid hexyl ester] | 620 nM
30 | CCCCCCCCOC(=O)c1cc(NC(=O)c2cnc(Cl)nc2C(F)(F)F)cc(C(F)(F)F)c1 [3-[(2-Chloro-4-trifluoromethyl-pyrimidine-5-carbonyl)-amino]-5-trifluoromethyl-benzoic acid octyl ester] | 1800 nM
31 | O=C(Nc1cc(Cl)cc(Cl)c1)c1cncnc1C(F)(F)F [4-Trifluoromethyl-pyrimidine-5-carboxylic acid (3,5-dichloro-phenyl)-amide] | > 10000 nM
